Reference: ChEMBL document CHEMBL4680226, “Design, synthesis, and evaluation of N-phenyl-4-(2-phenylsulfonamido)-benzamides as microtubule-targeting agents in drug-resistant cancer cells, displaying HDAC inhibitory response” (Eur J Med Chem, 2020)
pIC50: −log10 of the molar value. One block for each compound: values may come before it. Activity calls are given as the source filed them. No cut-off for these calls is given here.

What was measured:
KB = assay: Antiproliferative activity against human KB cells incubated for 48 hrs by SRB assay; type: functional
How it was run: (§1)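 KB parental and resistant sublines kept in RPMI 1640 with 5% FBS at 37 °C, 5% CO2. Cells plated, left overnight, then given graded compound concentrations for 48 h. A time-zero plate was fixed with 10% TCA at dosing. Cells were stained with 0.4% SRB in 1% acetic acid, unbound dye washed off, bound dye dissolved in 10 mM Tris base, and absorbance read at 515 nm.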

[1] = Antiproliferative activity against human KB-VIN cells incubated for 48 hrs by SRB assay; type: functional; conditions: KBVIN; how it was run: as §1
Tubulin (Homo sapiens) [2] = target: T1, Tubulin (Homo sapiens) (UniProt P68371+Q9H4B7+P0DPH7+P68366+Q13509+Q71U36+P04350+Q3ZCM7+P07437+P68363+Q9BQE3+Q6PEY2+Q13885+Q9BVA1+Q9BUF5); assay: Induction of microtubule disruption in human KB-VIN cells assessed as polymerized fraction at 1 uM measured after 16 hrs by SDS-PAGE analysis (reference value: 23.1 to 25.5%); type: cell-based
How it was run: (§2)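 KB-Vin or KB-7D cells treated 16 h, then lysed 5 min at 37 °C in the dark in hypotonic buffer (1% NP-40, 1 mmol/L MgCl2, 2 mmol/L EGTA, 50 mmol/L Tris-HCl pH 6.8, protease inhibitors). Spun 13000 rpm, 10 min, room temperature. Soluble supernatant and resuspended polymerized pellet run on SDS-PAGE.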

Tubulin (Homo sapiens) [3] = target: T1, Tubulin (Homo sapiens); assay: Induction of microtubule disruption in human KB7D cells assessed as polymerized fraction at 1 uM measured after 16 hrs by SDS-PAGE analysis (reference value: 26.4 to 29%); type: cell-based; how it was run: as §2
KB-VIN [4] = assay: Induction of apoptosis in human KB-VIN cells assessed as increase in activated gammaH2AX expression at 0.1 uM measured after 24 hrs by Western blot analysis; type: functional, cell-based
How it was run: (§3)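 Resistant KB cells attached overnight, then drug-treated at the stated concentrations and times (24 h or 48 h). Lysates were immunoblotted for cleaved PARP, caspase-3, -8 and -9, and γH2AX, with anti-mouse or anti-rabbit IgG secondaries.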

Tubulin (Homo sapiens) [5] = target: T1, Tubulin (Homo sapiens); assay: Induction of microtubule disruption in human KB-VIN cells assessed as polymerized fraction at 0.01 uM measured after 16 hrs by SDS-PAGE analysis (reference value: 23.1 to 25.5%); type: cell-based; how it was run: as §2
KB-VIN [6] = assay: Induction of apoptosis in human KB-VIN cells assessed as increase in cleaved caspase-8 expression at 0.1 uM measured after 48 hrs by Western blot analysis; type: functional, cell-based; how it was run: as §3
KB-VIN [7] = assay: Induction of apoptosis in human KB-VIN cells assessed as increase in cleaved caspase-8 expression at 0.1 uM measured after 24 hrs by Western blot analysis; type: functional, cell-based; how it was run: as §3
KB-VIN [8] = assay: Induction of apoptosis in human KB-VIN cells assessed as increase in cleaved caspase-9 expression at 0.1 uM measured after 24 hrs by Western blot analysis; type: functional, cell-based; how it was run: as §3
Tubulin (Homo sapiens) [9] = target: T1, Tubulin (Homo sapiens); assay: Induction of microtubule disruption in human KB7D cells assessed as polymerized fraction at 0.1 uM measured after 16 hrs by SDS-PAGE analysis (reference value: 26.4 to 29%); type: cell-based; how it was run: as §2
KB-VIN [10] = assay: Induction of apoptosis in human KB-VIN cells assessed as increase in cleaved caspase-9 expression at 0.1 uM measured after 48 hrs by Western blot analysis; type: functional, cell-based; how it was run: as §3
KB-VIN [11] = assay: Induction of apoptosis in human KB-VIN cells assessed as increase in activated gammaH2AX expression at 0.1 uM measured after 48 hrs by Western blot analysis; type: functional, cell-based; how it was run: as §3
KB-VIN [12] = assay: Induction of apoptosis in human KB-VIN cells assessed as increase in cleaved caspase-3 expression at 0.1 uM measured after 24 hrs by Western blot analysis; type: functional, cell-based; how it was run: as §3
KB-VIN [13] = assay: Cell cycle arrest in human KB-VIN cells assessed as increase in accumulation at sub-G1 phase at 0.1 uM measured after 48 hrs by propidium iodide staining based flow cytometry; type: functional
How it was run: (§4)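 Cells seeded at 2.5×10^5 per well and exposed to DMSO or compound for the stated times. They were washed in PBS and fixed overnight in ice-cold 70% ethanol at −20 °C. Staining used propidium iodide 80 µg/mL with 0.1% Triton X-100 and RNase A 100 µg/mL in PBS. DNA content was read by FACScan flow cytometry.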

Tubulin (Homo sapiens) [14] = target: T1, Tubulin (Homo sapiens); assay: Induction of microtubule disruption in human KB7D cells assessed as polymerized fraction at 0.01 uM measured after 16 hrs by SDS-PAGE analysis (reference value: 26.4 to 29%); type: cell-based; how it was run: as §2
Tubulin (Homo sapiens) [15] = target: T1, Tubulin (Homo sapiens); assay: Induction of microtubule disruption in human KB-VIN cells assessed as polymerized fraction at 0.1 uM measured after 16 hrs by SDS-PAGE analysis (reference value: 23.1 to 25.5%); type: cell-based; how it was run: as §2
KB-VIN [16] = assay: Induction of apoptosis in human KB-VIN cells assessed as increase in cleaved PARP expression at 0.1 uM measured after 24 hrs by Western blot analysis; type: functional, cell-based; how it was run: as §3
Tubulin (Homo sapiens) [17] = target: T1, Tubulin (Homo sapiens); assay: Induction of microtubule disruption in human KB7D cells at 1 uM measured after 24 hrs by DAPI staining based deconvolution fluorescence microscopic analysis; type: cell-based
How it was run: (§5)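 Cells on glass coverslips treated 24 h, fixed in 4% paraformaldehyde for 15 min, and permeabilized with 0.5% Triton X-100. Blocked in PBS/2% BSA, stained with anti-beta-tubulin (1:250) and Alexa 488 anti-mouse (1:250), and mounted with DAPI. Imaged by wide-field deconvolution microscopy.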

Tubulin (Homo sapiens) [18] = target: T1, Tubulin (Homo sapiens); assay: Induction of microtubule disruption in human KB-VIN cells at 1 uM measured after 24 hrs by DAPI staining based deconvolution fluorescence microscopic analysis; type: cell-based; how it was run: as §5
KB-VIN [19] = assay: Induction of apoptosis in human KB-VIN cells assessed as increase in cleaved caspase-3 expression at 0.1 uM measured after 48 hrs by Western blot analysis; type: functional, cell-based; how it was run: as §3
KB-VIN [20] = assay: Induction of apoptosis in human KB-VIN cells assessed as increase in cleaved PARP expression at 0.1 uM measured after 48 hrs by Western blot analysis; type: functional, cell-based; how it was run: as §3
KB-VIN [21] = assay: Cell cycle arrest in human KB-VIN cells assessed as increase in accumulation at sub-G1 phase at 0.01 to 0.1 uM measured after 24 hrs by propidium iodide staining based flow cytometry; type: functional; conditions: dose 0.01-0.1 µM; how it was run: as §4
KB-VIN [22] = assay: Induction of apoptosis in human KB-VIN cells assessed as increase in cleaved caspase-9 expression at 0.01 to 0.5 uM by Western blot analysis; type: functional, cell-based; conditions: dose 0.01-0.5 µM; how it was run: as §3
KB-VIN [23] = assay: Induction of apoptosis in human KB-VIN cells assessed as increase in cleaved caspase-3 expression at 0.01 to 0.5 uM by Western blot analysis; type: functional, cell-based; conditions: dose 0.01-0.5 µM; how it was run: as §3
[24] = target: Histone deacetylase 3/Nuclear receptor corepressor 2 (HDAC3/NCoR2) (Homo sapiens, UniProt O15379); assay: Inhibition of human recombinant HDAC3/NCOR2 using RHKKAc-AMC as substrate measured after 60 mins by fluorescence assay; type: protein-complex assay
[25] = Antiproliferative activity against human KB7D cells incubated for 48 hrs by SRB assay; type: functional; how it was run: as §1
KB-VIN [26] = assay: Induction of apoptosis in human KB-VIN cells assessed as increase in cleaved PARP expression at 0.01 to 0.5 uM by Western blot analysis; type: functional, cell-based; conditions: dose 0.01-0.5 µM; how it was run: as §3
Histone deacetylase 2 = Histone deacetylase 2 (Homo sapiens, UniProt Q92769); assay: Inhibition of recombinant human C-terminal GST-tagged HDAC2 (1 to 488 residues) expressed in baculovirus infected insect cells using RHKKAc-AMC as substrate measured after 60 mins by fluorescence assay
KB-VIN [27] = assay: Induction of apoptosis in human KB-VIN cells assessed as increase in cleaved caspase-8 expression at 0.01 to 0.5 uM by Western blot analysis; type: functional, cell-based; conditions: dose 0.01-0.5 µM; how it was run: as §3
Histone deacetylase 8 = target: T2, Histone deacetylase 8 (Homo sapiens, UniProt Q9BY41); assay: Inhibition of human recombinant HDAC8 using RHKAcKAc-AMC as substrate measured after 60 mins by fluorescence assay
T2 sequence (Q9BY41 whole entry): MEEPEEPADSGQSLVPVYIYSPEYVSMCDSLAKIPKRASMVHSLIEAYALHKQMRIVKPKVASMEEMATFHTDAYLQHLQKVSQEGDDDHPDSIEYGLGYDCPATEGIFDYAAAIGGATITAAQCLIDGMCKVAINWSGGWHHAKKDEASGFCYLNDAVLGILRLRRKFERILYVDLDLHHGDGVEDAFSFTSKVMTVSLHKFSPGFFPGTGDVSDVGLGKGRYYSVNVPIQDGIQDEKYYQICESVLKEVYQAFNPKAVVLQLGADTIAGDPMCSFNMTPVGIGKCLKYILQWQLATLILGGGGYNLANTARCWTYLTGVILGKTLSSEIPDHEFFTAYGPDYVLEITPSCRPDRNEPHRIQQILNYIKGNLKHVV

Histone deacetylase 1 = Histone deacetylase 1 (Homo sapiens, UniProt Q13547); assay: Inhibition of recombinant human full-length C-terminal FLAG-His tagged HDAC1 (1 to 482 residues) expressed in Sf21 insect cells using RHK-K(Ac)-AMC as substrate measured after 60 mins by fluorescence assay
KB7D = assay: Induction of apoptosis in human KB7D cells assessed as increase in activated gammaH2AX expression at 5 uM measured after 24 hrs by Western blot analysis; type: functional, cell-based; how it was run: as §3

Chain of Histone deacetylase 3/Nuclear receptor corepressor 2 (HDAC3/NCoR2) (O15379 whole entry): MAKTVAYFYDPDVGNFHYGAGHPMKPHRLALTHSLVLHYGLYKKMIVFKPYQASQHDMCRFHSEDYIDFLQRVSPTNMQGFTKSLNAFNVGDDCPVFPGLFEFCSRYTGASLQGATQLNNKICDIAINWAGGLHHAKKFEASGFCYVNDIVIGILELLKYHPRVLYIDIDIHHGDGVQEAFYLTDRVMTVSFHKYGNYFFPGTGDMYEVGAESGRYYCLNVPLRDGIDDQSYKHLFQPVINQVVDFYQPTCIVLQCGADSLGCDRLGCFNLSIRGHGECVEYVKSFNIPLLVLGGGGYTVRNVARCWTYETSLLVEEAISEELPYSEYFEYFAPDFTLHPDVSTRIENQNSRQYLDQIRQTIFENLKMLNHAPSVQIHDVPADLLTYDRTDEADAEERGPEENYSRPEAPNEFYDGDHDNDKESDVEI
Chain of Histone deacetylase 3/Nuclear receptor corepressor 2 (HDAC3/NCoR2) (Q9Y618 whole entry, further chain): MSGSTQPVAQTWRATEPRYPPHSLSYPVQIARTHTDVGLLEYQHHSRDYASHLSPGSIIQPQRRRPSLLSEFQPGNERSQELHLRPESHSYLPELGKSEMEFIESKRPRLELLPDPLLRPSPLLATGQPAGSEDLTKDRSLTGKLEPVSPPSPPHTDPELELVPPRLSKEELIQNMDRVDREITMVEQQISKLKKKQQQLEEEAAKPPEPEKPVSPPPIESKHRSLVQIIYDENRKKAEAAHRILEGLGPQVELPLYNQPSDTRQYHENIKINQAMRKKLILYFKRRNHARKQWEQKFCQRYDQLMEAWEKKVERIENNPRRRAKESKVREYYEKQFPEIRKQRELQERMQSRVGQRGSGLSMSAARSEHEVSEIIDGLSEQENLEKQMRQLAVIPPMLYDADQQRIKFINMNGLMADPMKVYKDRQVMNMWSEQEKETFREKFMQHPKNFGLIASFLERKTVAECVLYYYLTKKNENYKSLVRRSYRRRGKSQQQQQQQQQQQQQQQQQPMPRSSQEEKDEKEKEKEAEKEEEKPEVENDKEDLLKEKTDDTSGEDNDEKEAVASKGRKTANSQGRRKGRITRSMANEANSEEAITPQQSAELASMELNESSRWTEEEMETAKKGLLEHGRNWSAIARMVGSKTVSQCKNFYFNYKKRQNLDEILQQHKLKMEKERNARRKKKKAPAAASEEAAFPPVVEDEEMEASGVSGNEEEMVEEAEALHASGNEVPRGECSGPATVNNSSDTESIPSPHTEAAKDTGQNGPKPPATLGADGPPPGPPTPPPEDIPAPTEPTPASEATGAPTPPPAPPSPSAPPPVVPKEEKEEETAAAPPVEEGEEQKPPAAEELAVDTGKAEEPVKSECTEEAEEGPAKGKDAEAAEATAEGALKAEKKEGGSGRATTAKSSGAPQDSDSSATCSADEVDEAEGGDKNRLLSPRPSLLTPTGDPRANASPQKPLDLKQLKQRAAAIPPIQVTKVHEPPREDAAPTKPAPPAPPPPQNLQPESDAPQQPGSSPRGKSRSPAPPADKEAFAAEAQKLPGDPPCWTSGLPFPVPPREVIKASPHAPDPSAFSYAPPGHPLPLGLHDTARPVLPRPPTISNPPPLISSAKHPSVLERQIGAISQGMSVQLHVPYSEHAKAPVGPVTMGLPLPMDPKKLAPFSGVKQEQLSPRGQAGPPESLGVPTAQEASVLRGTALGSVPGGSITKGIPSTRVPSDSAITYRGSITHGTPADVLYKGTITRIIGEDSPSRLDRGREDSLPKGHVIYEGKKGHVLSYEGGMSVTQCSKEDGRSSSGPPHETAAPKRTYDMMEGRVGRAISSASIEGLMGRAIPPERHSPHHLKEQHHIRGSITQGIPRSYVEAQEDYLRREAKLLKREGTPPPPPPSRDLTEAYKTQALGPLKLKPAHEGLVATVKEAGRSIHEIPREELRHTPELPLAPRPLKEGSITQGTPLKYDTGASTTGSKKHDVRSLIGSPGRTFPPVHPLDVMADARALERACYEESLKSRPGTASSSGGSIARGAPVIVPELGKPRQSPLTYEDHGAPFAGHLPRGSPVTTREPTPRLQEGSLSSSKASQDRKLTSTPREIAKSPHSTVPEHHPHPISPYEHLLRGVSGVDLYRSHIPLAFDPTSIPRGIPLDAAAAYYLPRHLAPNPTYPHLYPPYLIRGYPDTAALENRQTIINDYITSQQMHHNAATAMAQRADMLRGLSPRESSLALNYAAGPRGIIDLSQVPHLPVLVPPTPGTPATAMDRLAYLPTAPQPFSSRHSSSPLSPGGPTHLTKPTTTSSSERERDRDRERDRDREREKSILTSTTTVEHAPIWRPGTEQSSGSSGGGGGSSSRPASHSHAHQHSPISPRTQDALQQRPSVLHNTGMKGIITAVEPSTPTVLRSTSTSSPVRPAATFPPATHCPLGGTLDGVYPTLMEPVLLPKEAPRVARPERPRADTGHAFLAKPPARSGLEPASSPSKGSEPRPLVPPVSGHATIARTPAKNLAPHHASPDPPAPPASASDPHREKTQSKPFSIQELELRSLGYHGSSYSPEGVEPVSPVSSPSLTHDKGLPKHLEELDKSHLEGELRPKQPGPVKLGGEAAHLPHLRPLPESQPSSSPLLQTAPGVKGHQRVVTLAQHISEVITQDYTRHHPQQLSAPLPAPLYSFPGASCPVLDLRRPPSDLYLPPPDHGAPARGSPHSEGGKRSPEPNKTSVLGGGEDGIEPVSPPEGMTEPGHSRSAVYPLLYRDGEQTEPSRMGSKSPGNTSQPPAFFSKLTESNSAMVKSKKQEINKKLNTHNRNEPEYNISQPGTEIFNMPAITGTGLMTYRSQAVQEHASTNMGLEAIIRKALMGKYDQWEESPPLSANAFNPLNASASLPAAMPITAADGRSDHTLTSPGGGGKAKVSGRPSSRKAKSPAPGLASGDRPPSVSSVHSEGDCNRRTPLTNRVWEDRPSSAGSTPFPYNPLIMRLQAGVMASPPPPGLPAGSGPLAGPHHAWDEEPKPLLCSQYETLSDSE
Chain of Histone deacetylase 2 (Q92769 whole entry, the tested form may be a part): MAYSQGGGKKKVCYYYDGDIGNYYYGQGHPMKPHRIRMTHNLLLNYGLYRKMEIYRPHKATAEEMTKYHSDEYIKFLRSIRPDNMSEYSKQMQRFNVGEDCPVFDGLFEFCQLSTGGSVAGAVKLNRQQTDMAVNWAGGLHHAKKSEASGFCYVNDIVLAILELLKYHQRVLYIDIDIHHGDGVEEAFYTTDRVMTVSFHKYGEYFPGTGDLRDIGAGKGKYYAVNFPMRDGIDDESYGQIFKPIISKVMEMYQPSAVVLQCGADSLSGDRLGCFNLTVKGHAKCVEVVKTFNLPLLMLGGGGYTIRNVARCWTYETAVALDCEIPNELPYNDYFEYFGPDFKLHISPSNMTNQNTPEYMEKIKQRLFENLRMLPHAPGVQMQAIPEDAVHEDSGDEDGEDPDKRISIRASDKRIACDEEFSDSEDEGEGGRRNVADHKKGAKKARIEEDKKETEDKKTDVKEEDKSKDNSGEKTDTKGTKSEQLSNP
Chain of Histone deacetylase 1 (Q13547 whole entry, the tested form may be a part): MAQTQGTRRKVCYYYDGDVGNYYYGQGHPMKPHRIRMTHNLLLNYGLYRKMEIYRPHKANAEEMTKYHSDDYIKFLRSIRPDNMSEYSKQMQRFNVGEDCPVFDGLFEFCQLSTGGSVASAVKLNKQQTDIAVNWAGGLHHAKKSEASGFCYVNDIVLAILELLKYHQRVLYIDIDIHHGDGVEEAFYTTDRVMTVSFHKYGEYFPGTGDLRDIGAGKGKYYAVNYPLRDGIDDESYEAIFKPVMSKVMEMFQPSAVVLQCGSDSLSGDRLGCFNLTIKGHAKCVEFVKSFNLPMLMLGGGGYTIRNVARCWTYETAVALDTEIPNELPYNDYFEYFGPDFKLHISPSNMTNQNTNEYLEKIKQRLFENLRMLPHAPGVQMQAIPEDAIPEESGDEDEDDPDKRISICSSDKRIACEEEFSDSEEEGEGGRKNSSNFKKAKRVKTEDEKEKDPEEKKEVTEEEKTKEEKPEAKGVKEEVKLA

Compound: COc1ccc(S(=O)(=O)Nc2ccc(CCc3ccc(C(=O)Nc4ccccc4N)cc3)cc2)cc1
GI50 (KB): > 10000 nM

Compound: COc1ccc(S(=O)(=O)Nc2ccccc2CCc2ccc(C(=O)Nc3cccc(N)c3)cc2)cc1
GI50 (KB): 697 nM

Compound: COc1ccc(S(=O)(=O)Nc2cccc(CCc3ccc(C(=O)Nc4ccccc4N)cc3)c2)cc1
GI50 (KB): 678 nM

Compound: COc1ccc(S(=O)(=O)Nc2ccccc2CCc2ccc(C(=O)Nc3ccccc3N)cc2)cc1OC
GI50 (KB): 888 nM

Compound: COc1ccc(S(=O)(=O)Nc2ccccc2CCc2ccccc2)cc1
GI50 (KB): 4410 nM

Compound: Nc1ccccc1NC(=O)c1ccc(CCc2ccccc2)cc1
GI50 (KB): > 10000 nM

Compound: Nc1ccccc1NC(=O)c1ccc(CNC(=O)OCc2cccnc2)cc1 [ENTINOSTAT]
GI50 [1]: 7710 nM
GI50 [25]: 5680 nM
GI50 (KB): 6630 nM
Activity (KB7D): Active

Continued, in another order:

Activity (Tubulin (Homo sapiens) [2]): 25.2%
Activity (Tubulin (Homo sapiens) [3]): 29.1%
Activity (Tubulin (Homo sapiens) [5]): 25.5%
GI50 (KB): 1.86 nM
Activity (Tubulin (Homo sapiens) [9]): 25.8%
Activity (Tubulin (Homo sapiens) [14]): 30.4%
Activity (Tubulin (Homo sapiens) [15]): 28.8%
Activity (Tubulin (Homo sapiens) [17]): Active
Activity (Tubulin (Homo sapiens) [18]): Active
Compound: CC[C@]1(O)C[C@H]2CN(CCc3c([nH]c4ccccc34)[C@@](C(=O)OC)(c3cc4c(cc3OC)N(C=O)[C@H]3[C@@](O)(C(=O)OC)[C@H](OC(C)=O)[C@]5(CC)C=CCN6CC[C@]43[C@@H]65)C2)C1 [VINCRISTINE]
GI50 [1]: 219 nM
Activity (KB-VIN [4]): Active
Activity (KB-VIN [6]): Active
Activity (KB-VIN [7]): Active
Activity (KB-VIN [8]): Active
Activity (KB-VIN [10]): Active
Activity (KB-VIN [11]): Active
Activity (KB-VIN [12]): Active
Activity (KB-VIN [13]): Active
Activity (KB-VIN [16]): Active
Activity (KB-VIN [19]): Active
Activity (KB-VIN [20]): Active
Activity (KB-VIN [21]): Active

pIC50 [24]: 5.59
GI50 (KB): 23 nM
pIC50 (Histone deacetylase 2): < 5.00
pIC50 (Histone deacetylase 8): < 5.00
pIC50 (Histone deacetylase 1): 5.92
Compound: COc1ccc(S(=O)(=O)Nc2ccccc2CCc2ccc(C(=O)Nc3ccccc3N)cc2)cc1
GI50 [1]: 31 nM
Activity (KB-VIN [22]): Active
Activity (KB-VIN [23]): Active
GI50 [25]: 22 nM
Activity (KB-VIN [26]): Active
Activity (KB-VIN [27]): Active

GI50 (KB): 660 nM
Compound: COc1ccc(S(=O)(=O)Nc2ccccc2/C=C/c2ccc(C(=O)Nc3ccccc3N)cc2)cc1

GI50 (KB): 442 nM
Compound: COc1ccc(S(=O)(=O)Nc2ccccc2-c2ccc(C(=O)Nc3ccccc3N)cc2)cc1

GI50 (KB): 137 nM
Compound: COc1ccc(S(=O)(=O)Nc2ccccc2CCc2ccc(C(=O)Nc3ccccc3)cc2)cc1
